# Source: ChEMBL document CHEMBL1130080, “Structure-activity relationships of diverse Annonaceous acetogenins against multidrug resistant human mammary adenocarcinoma (MCF-7/Adr) cells” (J Med Chem, 1997)
# How the values were obtained:
# NCI/ADR-RES = assay: Cytotoxicity against MCF-7/Adr cells.; assay type: functional, cell-based, Homo sapiens
# How it was run: (§1)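 MCF-7/Adr cells kept in RPMI with 10% heat-inactivated FCS and 1% pen/strep, plated at 15 000 cells/mL on poly(D-lysine)-coated plates, left overnight at 37 °C. Day 1: compound added in 95% ethanol (1% by volume). Incubated 6 more days, growth read by BCA protein assay (A570), normalized to vehicle wells, n = 4. IC50 from linear regression through three points spanning 50%; R value from that regression.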
# [1] = Bullaticin index relates the IC50 values by normalizing to the value of bullatacin for easy comparison.; assay type: ADME
# How it was run: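 Index is IC50 of each compound divided by bullatacin's IC50, from the same 6-day BCA protein growth assay in MCF-7/Adr cells, n = 4.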
# [2] = Statistical significance of IC 50 values; Expressed as R value; assay type: ADME; how it was run: as §1
SMILES,IC50 (NCI/ADR-RES),Bullatacin index [1],Activity [2]
CCCCCCCCCCCC[C@@H](O)[C@H](O)CC[C@H](O)[C@@H]1CC[C@@H](CCC[C@H](O)[C@@H](O)CC[C@@H](O)CC2=C[C@H](C)OC2=O)O1,> 1 µg/mL,–,–
CCCCCCCCCCCC[C@@H](O)[C@H]1CC[C@H]([C@H]2CC[C@H]([C@H](O)CCCCCC[C@@H](O)CC3=C[C@H](C)OC3=O)O2)O1,> 1 µg/mL,–,–
CCCCCCCCCCCC[C@H](O)[C@@H](O)CC[C@H](O)[C@@H]1CC[C@@H](CCC[C@H](O)[C@@H](O)CC[C@@H](O)CC2=C[C@H](C)OC2=O)O1,> 1 µg/mL,–,–
CCCCCCCCCCCC[C@@H](O)[C@H]1CC[C@H]([C@H]2CC[C@H]([C@H](O)CC[C@H](O)CCCCCCCCC3=C[C@H](C)OC3=O)O2)O1,1.4 µg/mL,67.2,1
CCCCCCCCCCCC/C=C\CC[C@@H](O)[C@H](O)CC[C@H](O)[C@@H]1CC[C@@H](CCCCC[C@@H](O)CC2=C[C@H](C)OC2=O)O1,–,5.26,0.98
CCCCCCCCCCCC[C@@H](O)[C@H]1CC[C@H]([C@H](O)CCCC[C@H](O)CCCCC[C@@H](O)CC2=C[C@H](C)OC2=O)O1 [ANNONACIN],–,4.19,0.99
CCCCCCCCCC[C@@H](O)[C@@H]1CC[C@@H]([C@@H]2CC[C@@H]([C@H](O)CCCCCCCCCC(O)CC3=CC(C)OC3=O)O2)O1 (stereo not given in full) [BULLATACIN],10.8 µg/mL,1,0.97
CCCCCCCCCC[C@H](O)[C@H]1CC[C@H]([C@H](O)CC[C@H](O)[C@@H]2CC[C@@H](CCCCCCC[C@@H](O)CC3=C[C@H](C)OC3=O)O2)O1 [BULLATALICIN],–,4.72,0.98
COc1cccc2c1C(=O)c1c(O)c3c(c(O)c1C2=O)C[C@@](O)(C(=O)CO)C[C@@H]3O[C@H]1C[C@H](N)[C@H](O)[C@H](C)O1 [DOXORUBICIN],5.37 µg/mL,258.5,1
CCCCCCCCCCCCCC[C@@H](O)[C@H](O)CC[C@H](O)[C@@H]1CC[C@@H](CCCCC[C@@H](O)CC2=C[C@H](C)OC2=O)O1 [GIGANTETROCIN A],–,0.5,0.97
CCCCC[C@H](O)CCCC[C@H](O)[C@H]1CC[C@H]([C@H]2CC[C@H]([C@H](O)CCCCCCCCCCCCC3=C[C@H](C)OC3=O)O2)O1 [MOTRILIN],–,1.23,0.99
CCCCCCCCCCCC[C@H](O)[C@H]1CC[C@H]([C@H]2CC[C@H]([C@H](O)CCCCCCCC[C@@H](O)CC3=C[C@H](C)OC3=O)O2)O1 [SQUAMOTACIN],–,6.79,1
CCCCCCCCCC[C@@H](O)[C@@H]1CC[C@H]([C@H](O)CC[C@H](O)[C@@H]2CC[C@@H](CCCCCCC[C@@H](O)CC3=C[C@H](C)OC3=O)O2)O1 [SYLVATICIN],–,2.76,0.94
CCCCCCCCCC[C@@H](O)[C@H]1CC[C@@H]([C@H]2CC[C@H]([C@H](O)CCCCCCCCCC[C@@H](O)CC3=C[C@H](C)OC3=O)O2)O1 [TRILOBACIN],59.9 µg/mL,2.89,0.98
CC[C@]1(O)C[C@@H]2CN(CCc3c([nH]c4ccccc34)[C@@](C(=O)OC)(c3cc4c(cc3OC)N(C)[C@H]3[C@@](O)(C(=O)OC)[C@H](OC(C)=O)[C@]5(CC)C=CCN6CC[C@]43[C@@H]65)C2)C1 [VINBLASTINE],390 µg/mL,18.8,1
CC[C@]1(O)C[C@H]2CN(CCc3c([nH]c4ccccc34)[C@@](C(=O)OC)(c3cc4c(cc3OC)N(C=O)[C@H]3[C@@](O)(C(=O)OC)[C@H](OC(C)=O)[C@]5(CC)C=CCN6CC[C@]43[C@@H]65)C2)C1 [VINCRISTINE],2.93 µg/mL,141.3,1
